The record followed here is PMC11325413 (ACS Omega, 2024).

The subject of one data set is MCF-7. Description: Cytotoxicity assay, breast cancer cell line. Format: cell-based. Particulars: Homo sapiens, MCF7, read-out: cytotoxic activity IC50 ± SEM, MCF-7. In outline: (§1)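 Cytotoxicity of test compound was measured by MTT assay in a panel of four human cancer cell lines, with IC50 derived from the viability read-out.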
For a further data set, the system named is Panc-1. Description: Cytotoxicity assay, pancreatic cancer cell line. The data set is classed as cell-based. Particulars: Homo sapiens, PANC-1, read-out: cytotoxic activity IC50 ± SEM, Panc-1. Summed up: as §1
In data set [1] the test system is four human cancer cell lines (A-549, MCF-7, Panc-1, HT-29). Description: Cytotoxicity assay, average over the four cancer cell lines. Particulars: read-out: cytotoxic activity average IC50 (GI50). Format: cell-based.
The test system of a further data set is A-549. Description: Cytotoxicity assay, lung cancer cell line. The data set is classed as cell-based. The note with it: Homo sapiens, A549, read-out: cytotoxic activity IC50 ± SEM, A-549. Summed up: as §1
The test system of the next data set is HT-29. In words: Cytotoxicity assay, colon cancer cell line. The data set is classed as cell-based. The note with it: Homo sapiens, HT-29, read-out: cytotoxic activity IC50 ± SEM, HT-29. Summed up:
as §1

The subject of the next data set is CK-18. In words: Apoptosis marker immunoassay in A-549: CK-18. Format: cell-based, human. Particulars: A-549 cells. In outline: (§2)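 Sandwich immunoassay quantifying pro-apoptotic (p53, BAX, caspase 3, caspase 6) and antiapoptotic (BCL-2, CK-18) proteins in human lung A-549 cells treated with test compound. Levels are expressed as fold change relative to untreated control cells, as mean ± SD of three independent experiments.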

The target in a further data set is VEGFR-2 (Homo sapiens, UniProt P35968). In words: VEGFR-2 inhibitory kinase assay. Format: biochemical.
VEGFR-2, sequence (P35968 20-1356): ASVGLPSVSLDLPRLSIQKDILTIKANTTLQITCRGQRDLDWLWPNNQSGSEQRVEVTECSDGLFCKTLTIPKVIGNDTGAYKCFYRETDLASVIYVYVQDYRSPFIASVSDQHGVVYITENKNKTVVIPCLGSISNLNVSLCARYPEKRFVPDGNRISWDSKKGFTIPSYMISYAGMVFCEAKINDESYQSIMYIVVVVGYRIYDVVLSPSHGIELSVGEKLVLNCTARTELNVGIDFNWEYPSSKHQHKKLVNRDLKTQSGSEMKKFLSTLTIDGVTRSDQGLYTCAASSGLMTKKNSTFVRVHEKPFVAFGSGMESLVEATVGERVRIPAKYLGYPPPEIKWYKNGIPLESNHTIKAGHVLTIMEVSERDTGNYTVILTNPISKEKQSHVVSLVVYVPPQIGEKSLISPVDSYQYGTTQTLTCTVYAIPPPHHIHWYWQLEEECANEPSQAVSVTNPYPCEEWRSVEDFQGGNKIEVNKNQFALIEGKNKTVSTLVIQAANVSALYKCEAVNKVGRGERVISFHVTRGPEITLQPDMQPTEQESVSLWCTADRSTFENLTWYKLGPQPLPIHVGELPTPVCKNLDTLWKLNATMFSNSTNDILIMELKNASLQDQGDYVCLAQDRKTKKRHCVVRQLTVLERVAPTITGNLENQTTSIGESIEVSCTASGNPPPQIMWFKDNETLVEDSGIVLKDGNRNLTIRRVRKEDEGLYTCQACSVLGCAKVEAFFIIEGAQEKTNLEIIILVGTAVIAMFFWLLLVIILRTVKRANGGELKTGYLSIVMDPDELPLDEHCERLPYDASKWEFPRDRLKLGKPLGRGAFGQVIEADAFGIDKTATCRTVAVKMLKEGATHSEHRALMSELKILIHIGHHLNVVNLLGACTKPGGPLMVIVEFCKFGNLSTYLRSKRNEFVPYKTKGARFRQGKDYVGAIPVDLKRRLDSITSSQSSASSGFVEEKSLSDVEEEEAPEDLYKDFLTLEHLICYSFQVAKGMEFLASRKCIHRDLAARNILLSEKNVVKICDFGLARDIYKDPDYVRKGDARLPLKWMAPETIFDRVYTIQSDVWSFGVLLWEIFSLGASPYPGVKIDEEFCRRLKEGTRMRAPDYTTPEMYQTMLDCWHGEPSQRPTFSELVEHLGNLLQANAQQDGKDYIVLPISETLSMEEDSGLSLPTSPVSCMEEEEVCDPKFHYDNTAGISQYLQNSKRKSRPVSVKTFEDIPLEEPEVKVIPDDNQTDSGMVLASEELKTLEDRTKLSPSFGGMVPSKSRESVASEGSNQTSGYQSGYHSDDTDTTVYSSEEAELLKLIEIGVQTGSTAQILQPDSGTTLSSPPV
For another data set, the system named is MCF-10A cells. In words: Cell viability assay. The data set is classed as cell-based, human. The note with it: 50 μM doses. Summed up:
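Normal human mammary gland epithelial MCF-10A cells were incubated with test compound for 4 days, and viability was read by MTT assay.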

A further data set deals with caspase 6. Description: Apoptosis marker immunoassay in A-549: caspase 6. Particulars: A-549 cells. The data set is classed as cell-based, human. In outline:
as §2

Another data set has as its system BAX. In words: Apoptosis marker immunoassay in A-549: BAX. The data set is classed as cell-based, human. The note with it: A-549 cells. Summed up:
as §2

For another data set, the system named is caspase 3. In words: Apoptosis marker immunoassay in A-549: caspase 3. Format: cell-based, human. The note with it: A-549 cells. Summed up:
as §2

The subject of another data set is p53. In words: Apoptosis marker immunoassay in A-549: p53. The data set is classed as cell-based, human. The note with it: A-549 cells. In outline: as §2
A further data set addresses EGFR (Homo sapiens, UniProt P00533). In words: EGFR-TK inhibitory assay. The data set is classed as biochemical.

EGFR, sequence (P00533 669-1210): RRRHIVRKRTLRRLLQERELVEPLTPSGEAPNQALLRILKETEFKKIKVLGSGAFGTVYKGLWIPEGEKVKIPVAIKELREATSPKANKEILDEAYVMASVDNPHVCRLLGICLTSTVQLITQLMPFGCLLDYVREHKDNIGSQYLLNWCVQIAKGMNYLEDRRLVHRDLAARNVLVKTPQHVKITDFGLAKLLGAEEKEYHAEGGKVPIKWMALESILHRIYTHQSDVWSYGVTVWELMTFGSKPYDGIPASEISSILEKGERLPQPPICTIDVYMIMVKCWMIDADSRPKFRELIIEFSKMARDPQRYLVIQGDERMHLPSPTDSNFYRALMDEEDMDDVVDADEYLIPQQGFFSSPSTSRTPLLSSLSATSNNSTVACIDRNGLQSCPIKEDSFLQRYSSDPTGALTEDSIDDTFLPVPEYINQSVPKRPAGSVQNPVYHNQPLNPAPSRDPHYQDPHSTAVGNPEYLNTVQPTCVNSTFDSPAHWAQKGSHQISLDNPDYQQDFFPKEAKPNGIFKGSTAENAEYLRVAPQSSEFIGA

The term IC50 denotes the point on the concentration scale where inhibition reaches its midpoint. For the compound `COc1cc(C2NC(=S)NC(C)=C2C(=O)OC(C)C)ccc1O` (stereo not shown) [Compound 4, Isopropyl 4-(4-Hydroxy-3-methoxyphenyl)-6-methyl-2-thioxo-1,2,3,4-tetrahydropyrimidine-5-carboxylate], the 50% inhibitory concentration (IC50) was found to be 50 ± 5 nM in the data set on MCF-7; 48 ± 4 nM in the data set on Panc-1; 49 nM in data set [1]; 47 ± 4 nM in the data set on A-549; 49 ± 4 nM in the data set on HT-29.
For `CC1=C(C(=O)OC(C)C)C(c2cccc(O)c2)NC(=S)N1` (stereo not shown) [Compound 7, Isopropyl 4-(3-Hydroxyphenyl)-6-methyl-2-thioxo-1,2,3,4-tetrahydropyrimidine-5-carboxylate] the same measures were 74 ± 7 nM, 72 ± 7 nM, 71 nM, 70 ± 7 nM and 73 ± 7 nM.
As for `COc1cc(C2NC(=O)NC(C)=C2C(=O)OC(C)C)ccc1OCc1ccccc1` (stereo not shown) [Compound 15, Isopropyl 4-[4-(Benzyloxy)-3-methoxyphenyl]-6-methyl-2-oxo-1,2,3,4-tetrahydropyrimidine-5-carboxylate], in the data set on CK-18, the “CK 18 protein expression level compared to control untreated cells” value was found to be 0.60 folds. The IC50 with MCF-7 is 36 ± 3 nM; at VEGFR-2, 3.5 ± 0.03 nM; in the data set with Panc-1, 34 ± 3 nM; in data set [1] it was 35 nM; with A-549, 33 ± 3 nM; in the data set on HT-29 it was 36 ± 3 nM. The half-maximal inhibitory concentration (IC50) at EGFR worked out at 84 ± 5 nM. Further, the “effect on nontumor cells MCF-10A” value with MCF-10A cells was “no effect”. Besides, the “caspase 6 elevation compared to control untreated cells” value in the data set with caspase 6 is reported as 9.80 fold. In addition, in the data set on BAX, the “BAX elevation compared to control untreated cells” value is on record as 14.50 fold. Moreover, in the data set with caspase 3, the “caspase 3 elevation compared to control untreated cells” value is reported as 8.70 fold. Moreover, the “p53 elevation compared to control untreated cells” value with p53 stood at 5.90 fold.
With `CC1=C(C(=O)OC(C)C)C(c2ccc(O)cc2)NC(=S)N1` (stereo not shown) [Compound 8, Isopropyl 4-(4-Hydroxyphenyl)-6-methyl-2-thioxo-1,2,3,4-tetrahydropyrimidine-5-carboxylate], the concentration for half-maximal inhibition (IC50) came to 68 ± 6 nM in the data set on MCF-7; 67 ± 6 nM in the data set with Panc-1; 67 nM in data set [1]; 64 ± 6 nM in the data set with A-549; 68 ± 6 nM in the data set with HT-29.
As to `COc1cc(C2NC(=O)NC(C)=C2C(=O)OC(C)C)cc(OC)c1OC` (stereo not shown) [Compound 11, Isopropyl 6-Methyl-2-oxo-4-(3,4,5-trimethoxyphenyl)-1,2,3,4-tetrahydropyrimidine-5-carboxylate], the IC50 stood at 58 ± 5 nM in the data set on MCF-7; 56 ± 5 nM with Panc-1; 57 nM in data set [1]; 56 ± 5 nM in the data set on A-549; 59 ± 5 nM in the data set with HT-29.
`CC1=C(C(=O)OC(C)C)C(c2cccc(O)c2)NC(=O)N1` (stereo not shown) [Compound 12, Isopropyl 4-(3-Hydroxyphenyl)-6-methyl-2-oxo-1,2,3,4-tetrahydropyrimidine-5-carboxylate]: the IC50 in the data set on MCF-7 worked out at 38 ± 3 nM; against VEGFR-2, 4.2 ± 0.04 nM; with Panc-1, 36 ± 3 nM; in data set [1] it was 37 nM; in the data set on A-549 it was 36 ± 3 nM; with HT-29 it was 38 ± 3 nM. Also, the half-maximal inhibitory concentration (IC50) against EGFR came out at 87 ± 5 nM. In addition, the “effect on nontumor cells MCF-10A” value in the data set with MCF-10A cells was “no effect”. In the data set on caspase 6, the “caspase 6 elevation compared to control untreated cells” value is recorded as 9.65 fold. Moreover, in the data set with BAX, the “BAX elevation compared to control untreated cells” value was 13.95 fold. For the same compound, the “caspase 3 elevation compared to control untreated cells” value with caspase 3 was found to be 8.20 fold. Besides, the “p53 elevation compared to control untreated cells” value in the data set with p53 is given as 4.75 fold.
Regarding `COc1ccc(C2NC(=O)NC(C)=C2C(=O)OC(C)C)cc1O` (stereo not shown) [Compound 14, Isopropyl 4-(3-Hydroxy-4-methoxyphenyl)-6-methyl-2-oxo-1,2,3,4-tetrahydropyrimidine-5-carboxylate], the “CK 18 protein expression level compared to control untreated cells” value with CK-18 turned out to be 0.40 folds. For the same compound, the half-inhibitory concentration (IC50) came to 44 ± 4 nM with MCF-7; 4.7 ± 0.04 nM against VEGFR-2; 42 ± 4 nM in the data set with Panc-1; 41 nM in data set [1]; 40 ± 4 nM with A-549; 43 ± 4 nM in the data set with HT-29. The midpoint of inhibition against EGFR, the IC50, lay at 92 ± 5 nM. In the data set on caspase 6, the “caspase 6 elevation compared to control untreated cells” value was 8.50 fold. Moreover, in the data set on BAX, the “BAX elevation compared to control untreated cells” value is 11.50 fold. Moreover, the “caspase 3 elevation compared to control untreated cells” value in the data set on caspase 3 came to 7.40 fold. Also, the “p53 elevation compared to control untreated cells” value in the data set on p53 worked out at 3.10 fold.
As for `COc1cc(C2NC(=S)NC(C)=C2C(=O)OC(C)C)cc(OC)c1OC` (stereo not shown) [Compound 6, Isopropyl 6-Methyl-2-thioxo-4-(3,4,5-trimethoxyphenyl)-1,2,3,4-tetrahydropyrimidine-5-carboxylate], the half-inhibitory concentration (IC50) was 46 ± 4 nM in the data set on MCF-7; 5.3 ± 0.05 nM at VEGFR-2; 44 ± 4 nM in the data set on Panc-1; 45 nM in data set [1]; 42 ± 4 nM in the data set on A-549; 47 ± 4 nM in the data set with HT-29. Moreover, on EGFR, inhibition was half-maximal at 98 ± 6 nM (IC50).
Take `C#Cc1cccc(Nc2ncnc3cc(OCCOC)c(OCCOC)cc23)c1` [erlotinib, reference compound]: the IC50 in the data set on MCF-7 came out at 40 ± 3 nM; in the data set on Panc-1, 30 ± 3 nM; in the data set on A-549, 30 ± 3 nM; in the data set with HT-29, 30 ± 3 nM.
Turning to `CC1=C(C(=O)OC(C)C)C(c2ccc(O)cc2)NC(=O)N1` (stereo not shown) [Compound 13, Isopropyl 4-(4-Hydroxyphenyl)-6-methyl-2-oxo-1,2,3,4-tetrahydropyrimidine-5-carboxylate], the IC50 turned out to be 64 ± 6 nM in the data set on MCF-7; 61 ± 6 nM with Panc-1; 62 nM in data set [1]; 62 ± 6 nM in the data set on A-549; 64 ± 6 nM in the data set on HT-29.
On to `COc1cc(C2NC(=O)NC(C)=C2C(=O)OC(C)C)ccc1O` (stereo not shown) [Compound 9, Isopropyl 4-(4-Hydroxy-3-methoxyphenyl)-6-methyl-2-oxo-1,2,3,4-tetrahydropyrimidine-5-carboxylate], for which the half-maximal inhibitory concentration (IC50) came to 79 ± 7 nM with MCF-7; 75 ± 7 nM with Panc-1; 76 nM in data set [1]; 74 ± 7 nM in the data set with A-549; 77 ± 7 nM in the data set on HT-29.
Turning to `COc1ccc(C2NC(=S)NC(C)=C2C(=O)OC(C)C)cc1OC` (stereo not shown) [Compound 5, Isopropyl 4-(3,4-Dimethoxyphenyl)-6-methyl-2-thioxo-1,2,3,4-tetrahydropyrimidine-5-carboxylate], the IC50 in the data set on MCF-7 came to 71 ± 6 nM; in the data set on Panc-1, 68 ± 6 nM; in data set [1], 68 nM; with A-549, 67 ± 6 nM; in the data set with HT-29, 70 ± 6 nM.
Consider `COc1ccc(C2NC(=O)NC(C)=C2C(=O)OC(C)C)cc1OC` (stereo not shown) [Compound 10, Isopropyl 4-(3,4-Dimethoxyphenyl)-6-methyl-2-oxo-1,2,3,4-tetrahydropyrimidine-5-carboxylate], for which the IC50 worked out at 55 ± 5 nM with MCF-7; 52 ± 5 nM with Panc-1; 53 nM in data set [1]; 52 ± 5 nM in the data set with A-549; 54 ± 5 nM with HT-29.
